Reference: ChEMBL document CHEMBL5625188, “Exploring diverse reactive warheads for the design of SARS-CoV-2 main protease inhibitors” (Eur J Med Chem, 2023)

Key:
[1] = Cytotoxicity against African green monkey Vero cells incubated for 5 days by neutral red uptake assay; type: toxicity, cell-based; conditions: chlorocebus sabaeus, time 5 day; for CC50: vero, 120 h; for CC50 at 120 h: Vero cells
Procedure, shortened: (§1)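 Vero E6 cells were kept in DMEM with 5% heat-inactivated FBS at 37 °C, 5% CO2, and seeded at 80,000 cells/mL. Neutral red uptake used 40 μg/mL dye for 2–4 h, read at 540 nm. CC50 came from a variable-slope dose-response fit.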

[2] = target: T1, Replicase polyprotein 1ab (Severe acute respiratory syndrome coronavirus 2, UniProt P0DTD1); assay: Inhibition of MPro of SARS CoV-2 BetaCoV/Wuhan/WIV04/2019 preincubated for 30 mins followed by substrate addition measured for 1 hr by FRET assay
[3] = Cytotoxicity against human Calu-3 cells infected with SARS CoV-2 USA-WA1/2020 clinical isolate assessed as reduction in cell viability incubated for 48 hrs by imaging analysis; type: toxicity, cell-based
[4] = Cytotoxicity against African green monkey Vero cells; type: toxicity, cell-based; conditions: chlorocebus sabaeus; procedure, shortened: as §1
[5] = target: T1, Replicase polyprotein 1ab; assay: Inhibition of SARS-CoV-2 MPro
Procedure, shortened: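 FRET substrate was added to 10 μM final. Fluorescence (ex 360, em 460 nm) was followed 1 h at 30 °C. Initial velocities came from linear regression of the first 15 min, giving % inhibition and IC50.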

SARS-CoV-2 = assay: Antiviral activity against SARS CoV-2 USA-WA1/2020 clinical isolate infected in human Calu-3 cells assessed as reduction in viral infection incubated for 48 hrs by imaging analysis; type: functional, organism-based; conditions: Severe acute respiratory syndrome coronavirus 2, USA-WA1/2020, Calu-3, 48 h
[6] = target: T1, Replicase polyprotein 1ab; assay: Inhibition of MPro of SARS CoV-2 BetaCoV/Wuhan/WIV04/2019 incubated for 2 hrs in presence of substrate by FRET assay

| SMILES | IC50 [2] [µM] | other results |
| --- | --- | --- |
| C=CS(=O)(=O)N(c1ccc(-c2ccccc2)cc1)[C@@H](C(=O)N[C@@H](C)c1ccccc1)c1cccnc1 | 0.31 | CC50 [1]: 18.4 µM |
| COc1ccc(/C=C(\C#N)C(=O)N(c2ccc(-c3ccccc3)cc2)[C@@H](C(=O)N[C@@H](C)c2ccccc2)c2cccnc2)cc1 | – | CC50 at 48 h [3]: > 100 µM; CC50 [1]: > 100 µM |
| C#CC(=O)N(c1ccc(-c2ccccc2)cc1)[C@@H](C(=O)N[C@@H](C)c1ccccc1)c1cccnc1 | – | CC50 at 120 h [1]: 2.06 µM |
| C#CCN(c1ccc(-c2ccccc2)cc1)C(C(=O)N[C@@H](C)c1ccccc1)c1cccnc1 (stereo partly drawn) | > 20 | – |
| CCC#CC(=O)N(c1ccc(-c2ccccc2)cc1)C(C(=O)N[C@@H](C)c1ccccc1)c1cccnc1 (stereo partly drawn) | 1.65 | CC50 at 120 h [1]: 38.6 µM |
| C=C(NC(C)=O)C(=O)N(c1ccc(-c2ccccc2)cc1)C(C(=O)N[C@@H](C)c1ccccc1)c1cccnc1 (stereo partly drawn) | > 20 | – |
| C[C@H](NC(=O)C(c1cccnc1)N(C(=O)C1(C#N)CCN(C(=O)OC(C)(C)C)CC1)c1ccc(-c2ccccc2)cc1)c1ccccc1 (stereo partly drawn) | > 20 | – |
| C[C@H](NC(=O)C(c1cccnc1)N(C(=O)/C=C/Br)c1ccc(-c2ccccc2)cc1)c1ccccc1 (stereo partly drawn) | > 20 | – |
| C=C(C(=O)N(c1ccc(-c2ccccc2)cc1)C(C(=O)N[C@@H](C)c1ccccc1)c1cccnc1)c1ccccc1 (stereo partly drawn) | > 20 | – |
| C[C@H](NC(=O)[C@H](c1cccnc1)N(C(=O)C#CCCl)c1ccc(-c2ccccc2)cc1)c1ccccc1 | – | CC50 [1]: 2.2 µM |
| C[C@H](NC(=O)[C@H](c1cccnc1)N(C(=O)C#CCC#N)c1ccc(-c2ccccc2)cc1)c1ccccc1 | > 20 | – |
| C[C@H](NC(=O)C(c1cccnc1)N(C(=O)/C(C#N)=C/C1CC1)c1ccc(-c2ccccc2)cc1)c1ccccc1 (stereo partly drawn) | > 20 | – |
| C[C@H](NC(=O)C(c1cccnc1)N(C(=O)C(C#N)=C1CCCCC1)c1ccc(-c2ccccc2)cc1)c1ccccc1 (stereo partly drawn) | > 20 | – |
| C/C=C(\C)C(=O)N(c1ccc(-c2ccccc2)cc1)C(C(=O)N[C@@H](C)c1ccccc1)c1cccnc1 (stereo partly drawn) | > 20 | – |
| C#CCC(=O)N(c1ccc(-c2ccccc2)cc1)C(C(=O)N[C@@H](C)c1ccccc1)c1cccnc1 (stereo partly drawn) | 4.63 | – |
| COC(=O)/C=C/C(=O)N(c1ccc(-c2ccccc2)cc1)C(C(=O)N[C@@H](C)c1ccccc1)c1cccnc1 (stereo partly drawn) | 3.97 | CC50 at 120 h [1]: 8.9 µM |
| C=C(Br)C(=O)N(c1ccc(-c2ccccc2)cc1)C(C(=O)N[C@@H](C)c1ccccc1)c1cccnc1 (stereo partly drawn) | 4.26 | CC50 at 120 h [1]: < 3.9 µM |
| C=C(C)C(=O)N(c1ccc(-c2ccccc2)cc1)C(C(=O)N[C@@H](C)c1ccccc1)c1cccnc1 (stereo partly drawn) | > 20 | – |
| C=C(Cl)C(=O)N(c1ccc(-c2ccccc2)cc1)C(C(=O)N[C@@H](C)c1ccccc1)c1cccnc1 (stereo partly drawn) | – | CC50 [4]: < 10 µM |
| C[C@H](NC(=O)C(c1cccnc1)N(C(=O)C#CC(C)(C)O)c1ccc(-c2ccccc2)cc1)c1ccccc1 (stereo partly drawn) | 1.28 | CC50 at 120 h [1]: 19.1 µM |
| C[C@H](NC(=O)C(c1cccnc1)N(C(=O)C1=CC(=O)CC1)c1ccc(-c2ccccc2)cc1)c1ccccc1 (stereo partly drawn) | > 20 | – |
| C[C@H](NC(=O)C(c1cccnc1)N(C(=O)C#CC1CC1)c1ccc(-c2ccccc2)cc1)c1ccccc1 (stereo partly drawn) | 0.85 | CC50 [1]: 102 µM |
| CC(C)C#CC(=O)N(c1ccc(-c2ccccc2)cc1)C(C(=O)N[C@@H](C)c1ccccc1)c1cccnc1 (stereo partly drawn) | 4.19 | – |
| CCC(=O)C(=O)N(c1ccc(-c2ccccc2)cc1)C(C(=O)N[C@@H](C)c1ccccc1)c1cccnc1 (stereo partly drawn) | 3.81 | – |

| SMILES | IC50 [2] [µM] | other results |
| --- | --- | --- |
| CC(C)=CC(=O)N(c1ccc(-c2ccccc2)cc1)C(C(=O)N[C@@H](C)c1ccccc1)c1cccnc1 (stereo partly drawn) | > 20 | – |
| C=CC(=O)N(c1ccc(-c2ccccc2)cc1)C(C(=O)N[C@@H](C)c1ccccc1)c1cccnc1 (stereo partly drawn) | – | IC50 [5]: > 20 µM |
| C[C@H](NC(=O)[C@@H](c1cccnc1)N(C(=O)C#CCC#N)c1ccc(-c2ccccc2)cc1)c1ccccc1 | 0.5 | EC50 (SARS-CoV-2): 2.92 µM; Ki [6]: 0.345 µM; CC50 at 48 h [3]: > 100 µM; CC50 at 120 h [1]: > 100 µM |
| CC#CC(=O)N(c1ccc(-c2ccccc2)cc1)C(C(=O)N[C@@H](C)c1ccccc1)c1cccnc1 (stereo partly drawn) | – | CC50 at 120 h [1]: 18 µM |
| C[C@H](NC(=O)C(c1cccnc1)N(C(=O)/C=C/c1ccco1)c1ccc(-c2ccccc2)cc1)c1ccccc1 (stereo partly drawn) | 15.4 | – |
| C[C@H](NC(=O)C(c1cccnc1)N(C(=O)/C=C\I)c1ccc(-c2ccccc2)cc1)c1ccccc1 (stereo partly drawn) | > 20 | – |
| C#CC(=O)N(c1ccc(-c2ccccc2)cc1)[C@H](C(=O)N[C@@H](C)c1ccccc1)c1cccnc1 | – | CC50 at 120 h [1]: 2.8 µM |
| C=CS(=O)(=O)N(c1ccc(-c2ccccc2)cc1)[C@H](C(=O)N[C@@H](C)c1ccccc1)c1cccnc1 | 6.49 | – |
| CC(=O)/C=C/C(=O)N(c1ccc(-c2ccccc2)cc1)C(C(=O)N[C@@H](C)c1ccccc1)c1cccnc1 (stereo partly drawn) | 17 | – |
| C=C(F)C(=O)N(c1ccc(-c2ccccc2)cc1)C(C(=O)N[C@@H](C)c1ccccc1)c1cccnc1 (stereo partly drawn) | > 20 | – |
| C[C@H](NC(=O)C(c1cccnc1)N(C(=O)C#CC(C)(C)F)c1ccc(-c2ccccc2)cc1)c1ccccc1 (stereo partly drawn) | > 20 | – |
| C[C@H](NC(=O)C(c1cccnc1)N(C(=O)/C=C/C(=O)O)c1ccc(-c2ccccc2)cc1)c1ccccc1 (stereo partly drawn) | 12.4 | CC50 at 120 h [1]: > 250 µM |
| C[C@H](NC(=O)C(c1cccnc1)N(C(=O)C1(C#N)CC1)c1ccc(-c2ccccc2)cc1)c1ccccc1 (stereo partly drawn) | > 20 | – |
| C[C@H](NC(=O)C(c1cccnc1)N(C(=O)C(=O)N1CCN(C)CC1)c1ccc(-c2ccccc2)cc1)c1ccccc1 (stereo partly drawn) | > 20 | – |
| C=C(C(=O)N(c1ccc(-c2ccccc2)cc1)C(C(=O)N[C@@H](C)c1ccccc1)c1cccnc1)C(F)(F)F (stereo partly drawn) | 4.36 | CC50 at 120 h [1]: < 3.9 µM |
| C[C@H](NC(=O)C(c1cccnc1)N(C(=O)C1=CCCCC1)c1ccc(-c2ccccc2)cc1)c1ccccc1 (stereo partly drawn) | > 20 | – |
| C[C@H](NC(=O)[C@@H](c1cccnc1)N(C(=O)C#CCCl)c1ccc(-c2ccccc2)cc1)c1ccccc1 | – | CC50 [1]: 2 µM |
| C#CCCC(=O)N(c1ccc(-c2ccccc2)cc1)C(C(=O)N[C@@H](C)c1ccccc1)c1cccnc1 (stereo partly drawn) | > 20 | – |
| C[C@H](NC(=O)C(c1cccnc1)N(C(=O)C(F)(F)S(=O)(=O)F)c1ccc(-c2ccccc2)cc1)c1ccccc1 (stereo partly drawn) | > 20 | – |
| CC(C)/C=C(\C#N)C(=O)N(c1ccc(-c2ccccc2)cc1)C(C(=O)N[C@@H](C)c1ccccc1)c1cccnc1 (stereo partly drawn) | > 20 | – |
| C[C@H](NC(=O)C(c1cccnc1)N(C(=O)C1(C#N)CCOCC1)c1ccc(-c2ccccc2)cc1)c1ccccc1 (stereo partly drawn) | > 20 | – |
| CO/C=C/C(=O)N(c1ccc(-c2ccccc2)cc1)C(C(=O)N[C@@H](C)c1ccccc1)c1cccnc1 (stereo partly drawn) | > 20 | – |
| C[C@H](NC(=O)C(c1cccnc1)N(C(=O)/C=C/Cl)c1ccc(-c2ccccc2)cc1)c1ccccc1 (stereo partly drawn) | > 20 | – |
| CCC(CC)COC(=O)[C@H](C)N[P@](=O)(OC[C@H]1O[C@@](C#N)(c2ccc3c(N)ncnn23)[C@H](O)[C@@H]1O)Oc1ccccc1 [REMDESIVIR] | – | EC50 (SARS-CoV-2): 0.17 µM; CC50 at 48 h [3]: > 10 µM; CC50 at 120 h [1]: > 10 µM |
